Data published in ChEMBL document CHEMBL3124909, “Heat shock protein 70 inhibitors. 2. 2,5'-thiodipyrimidines, 5-(phenylthio)pyrimidines, 2-(pyridin-3-ylthio)pyrimidines, and 3-(phenylthio)pyridines as reversible binders to an allosteric site on heat shock protein 70” (J Med Chem, 2014).
Calls of active or inactive are those of the source. No cut-off for these calls is given here.

tested on: MOLM-13; experiment: Inhibition of HSP70 in human MOLM13 cells assessed as STAT5 degradation at 1 to 20 uM by Western blotting analysis; assay type: cell-based; details: not given
Method in brief: (§1)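 Cells (SKBr3, MDA-MB-468, MiaPaCa-2 in DME/F12; MOLM-13 in RPMI; 10% FBS) grown to 60–70% confluence, then given inhibitor or DMSO. Lysis in 50 mM Tris pH 7.4, 150 mM NaCl, 1% NP-40. Protein measured by BCA, and client proteins or cleaved PARP detected by immunoblotting with peroxidase-conjugated secondary antibody.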

SMILES | inhibition
CN1CCN(c2ncc(Sc3cccc(NC(=O)CN)c3)c(OCc3ccccc3)n2)CC1 | Active

tested on: SK-BR-3; experiment: Inhibition of HSP70 in human SKBR3 cells assessed as HER2 degradation by Western blotting analysis; assay type: cell-based; details: not given; method in brief: as §1

SMILES | INH [µM]
COc1nc(N2CCN(C)CC2)nc(OC)c1Sc1cccc(NC(=O)C2CCC2)c1 | 70
COc1nc(N2CCN(C)CC2)nc(OC)c1Sc1nc(N)cc(NC(C)=O)n1 | 125
CCCCCCCC(=O)Nc1cc(N)nc(Sc2c(OC)nc(N3CCN(C)CC3)nc2OC)n1 | > 25
COc1nc(N2CCN(C)CC2)nc(OC)c1Sc1cccc(NC(=O)CN)c1 | 20
COc1nc(N2CCN(C)CC2)nc(OC)c1Sc1cccc(NC(=O)c2ccccc2)c1 | 7.5
COc1nc(N2CCN(C)CC2)ccc1Sc1cccc(NC(=O)c2ccccc2)c1 | 19
COc1nc(N2CCN(C)CC2)nc(OC)c1Sc1nc(N)cc(NC(=O)CCN(C)C)n1 | 70
CN1CCN(c2ncc(Sc3cccc(NC(=O)CN)c3)c(OCc3ccccc3)n2)CC1 | 1.5

tested on: MIA PaCa-2; experiment: Inhibition of HSP70 in human MIAPaCa2 cells assessed as AKT degradation at 1 to 20 uM by Western blotting analysis; assay type: cell-based; details: not given; method in brief: as §1

SMILES | inhibition
CN1CCN(c2ncc(Sc3cccc(NC(=O)CN)c3)c(OCc3ccccc3)n2)CC1 | Active

tested on: not listed separately; experiment: Cytotoxicity against human SKBR3 cells after 72 hrs by alamar blue assay; assay type: functional, SK-BR-3; details: not given
Method in brief: (§2)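 Alamar Blue (resazurin) viability assay: attached cells (SKBr3) plated at 8000/well, suspension cells (Kasumi-1) at 20000/well, left 24 h at 37 °C, then drug added in triplicate for 72 h. Alamar Blue 50 μM added, fluorescence read 6 h later (ex 530, em 580 nm). Growth inhibition versus control corrected for time-zero population; IC50 = concentration giving 50% growth inhibition.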

SMILES | GI [µM]
COc1nc(N2CCN(C)CC2)nc(OC)c1Sc1cccc(NC(=O)C2CCC2)c1 | 70
COc1nc(N2CCN(C)CC2)nc(OC)c1Sc1cccc(NC(=O)CN)c1 | 25
COc1nc(N2CCN(C)CC2)nc(OC)c1Sc1cccc(NC(=O)c2ccccc2)c1 | 8
COc1nc(N2CCN(C)CC2)ccc1Sc1cccc(NC(=O)c2ccccc2)c1 | 20
CN1CCN(c2ncc(Sc3cccc(NC(=O)CN)c3)c(OCc3ccccc3)n2)CC1 | 2.1

tested on: SK-BR-3; experiment: Induction of apoptosis in human SKBR3 cells assessed as c-PARP cleavage by Western blotting analysis; assay type: functional; details: not given; method in brief: as §1

SMILES | INH [µM]
COc1nc(N2CCN(C)CC2)nc(OC)c1Sc1cccc(NC(=O)C2CCC2)c1 | 75
COc1nc(N2CCN(C)CC2)nc(OC)c1Sc1nc(N)cc(NC(C)=O)n1 | 180
CCCCCCCC(=O)Nc1cc(N)nc(Sc2c(OC)nc(N3CCN(C)CC3)nc2OC)n1 | >25
COc1nc(N2CCN(C)CC2)nc(OC)c1Sc1cccc(NC(=O)CN)c1 | 40
COc1nc(N2CCN(C)CC2)nc(OC)c1Sc1cccc(NC(=O)c2ccccc2)c1 | 7.5
COc1nc(N2CCN(C)CC2)ccc1Sc1cccc(NC(=O)c2ccccc2)c1 | 25
COc1nc(N2CCN(C)CC2)nc(OC)c1Sc1nc(N)cc(NC(=O)CCN(C)C)n1 | 75
CN1CCN(c2ncc(Sc3cccc(NC(=O)CN)c3)c(OCc3ccccc3)n2)CC1 | 1.5

target: Receptor-type tyrosine-protein kinase FLT3 (Homo sapiens) (UniProt P36888); experiment: Inhibition of HSP70 in human MOLM13 cells assessed as mutant FLT3 degradation at 1 to 20 uM by Western blotting analysis; assay type: cell-based; details: MOLM-13; method in brief: as §1
Sequence (P36888 whole entry): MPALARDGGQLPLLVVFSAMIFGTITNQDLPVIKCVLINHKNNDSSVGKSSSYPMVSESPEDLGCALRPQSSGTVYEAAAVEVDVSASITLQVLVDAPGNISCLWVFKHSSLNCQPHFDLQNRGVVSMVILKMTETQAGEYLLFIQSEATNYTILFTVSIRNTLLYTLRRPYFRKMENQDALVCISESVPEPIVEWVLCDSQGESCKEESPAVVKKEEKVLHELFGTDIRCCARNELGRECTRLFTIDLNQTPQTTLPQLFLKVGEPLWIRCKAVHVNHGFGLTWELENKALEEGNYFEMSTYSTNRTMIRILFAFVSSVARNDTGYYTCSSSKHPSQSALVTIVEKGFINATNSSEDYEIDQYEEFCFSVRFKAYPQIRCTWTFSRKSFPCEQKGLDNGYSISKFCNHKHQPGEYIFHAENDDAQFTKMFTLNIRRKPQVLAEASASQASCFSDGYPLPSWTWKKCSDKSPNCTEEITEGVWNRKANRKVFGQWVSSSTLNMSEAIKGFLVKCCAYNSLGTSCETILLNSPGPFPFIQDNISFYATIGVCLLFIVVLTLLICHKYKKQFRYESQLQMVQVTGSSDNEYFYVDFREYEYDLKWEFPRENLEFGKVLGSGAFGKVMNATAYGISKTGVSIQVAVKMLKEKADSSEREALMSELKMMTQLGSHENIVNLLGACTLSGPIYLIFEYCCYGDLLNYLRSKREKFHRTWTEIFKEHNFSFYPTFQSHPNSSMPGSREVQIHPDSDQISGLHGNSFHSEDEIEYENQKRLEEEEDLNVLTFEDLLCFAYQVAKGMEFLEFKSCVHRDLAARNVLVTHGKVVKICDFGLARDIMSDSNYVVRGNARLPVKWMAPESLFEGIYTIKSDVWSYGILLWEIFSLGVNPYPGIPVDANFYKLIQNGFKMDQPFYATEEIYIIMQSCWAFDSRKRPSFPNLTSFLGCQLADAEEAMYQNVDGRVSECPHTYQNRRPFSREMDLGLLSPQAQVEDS

inhibition | SMILES
Active | CN1CCN(c2ncc(Sc3cccc(NC(=O)CN)c3)c(OCc3ccccc3)n2)CC1

target: Heat shock protein HSP 90-beta (Homo sapiens) (UniProt P08238); experiment: Displacement of GM-Cy3B from HSP90 in human SKBR3 cells after 24 hrs by fluorescence polarization assay; details: SK-BR-3
Sequence (P08238 whole entry): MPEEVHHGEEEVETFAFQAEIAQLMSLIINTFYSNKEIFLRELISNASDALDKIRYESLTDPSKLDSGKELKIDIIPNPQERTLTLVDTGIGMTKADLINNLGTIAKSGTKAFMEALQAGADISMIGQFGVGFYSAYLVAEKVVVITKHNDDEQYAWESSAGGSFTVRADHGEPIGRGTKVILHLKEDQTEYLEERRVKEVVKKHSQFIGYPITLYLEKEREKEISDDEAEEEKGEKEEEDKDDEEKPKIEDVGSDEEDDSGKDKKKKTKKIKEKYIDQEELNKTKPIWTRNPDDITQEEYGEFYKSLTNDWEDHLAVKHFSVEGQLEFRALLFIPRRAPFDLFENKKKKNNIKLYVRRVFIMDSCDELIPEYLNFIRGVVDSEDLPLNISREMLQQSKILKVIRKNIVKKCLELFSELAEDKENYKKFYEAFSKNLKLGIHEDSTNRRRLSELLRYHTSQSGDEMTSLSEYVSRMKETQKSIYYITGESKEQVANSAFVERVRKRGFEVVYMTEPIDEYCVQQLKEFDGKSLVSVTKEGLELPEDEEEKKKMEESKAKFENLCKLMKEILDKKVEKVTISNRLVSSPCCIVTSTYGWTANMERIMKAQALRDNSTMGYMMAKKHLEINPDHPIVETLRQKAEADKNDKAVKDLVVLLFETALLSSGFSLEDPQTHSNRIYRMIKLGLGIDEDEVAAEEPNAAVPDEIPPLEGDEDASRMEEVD

SMILES | INH [µM]
COc1nc(N2CCN(C)CC2)nc(OC)c1Sc1cccc(NC(=O)C2CCC2)c1 | > 250
COc1nc(N2CCN(C)CC2)nc(OC)c1Sc1nc(N)cc(NC(C)=O)n1 | > 500
CCCCCCCC(=O)Nc1cc(N)nc(Sc2c(OC)nc(N3CCN(C)CC3)nc2OC)n1 | > 500
COc1nc(N2CCN(C)CC2)nc(OC)c1Sc1cccc(NC(=O)CN)c1 | > 500
COc1nc(N2CCN(C)CC2)nc(OC)c1Sc1nc(N)cc(NC(=O)CCN(C)C)n1 | > 500

The remaining lines, values ahead:

INH [µM] | SMILES
497 | COc1nc(N2CCN(C)CC2)nc(OC)c1Sc1cccc(NC(=O)c2ccccc2)c1
> 250 | COc1nc(N2CCN(C)CC2)ccc1Sc1cccc(NC(=O)c2ccccc2)c1
> 500 | CN1CCN(c2ncc(Sc3cccc(NC(=O)CN)c3)c(OCc3ccccc3)n2)CC1

tested on: MIA PaCa-2; experiment: Inhibition of HSP70 in human MIAPaCa2 cells assessed as STAT-3 degradation at 1 to 20 uM by Western blotting analysis; assay type: cell-based; details: not given; method in brief: as §1

SMILES | inhibition
CN1CCN(c2ncc(Sc3cccc(NC(=O)CN)c3)c(OCc3ccccc3)n2)CC1 | Active

tested on: HEK293; experiment: Inhibition of human HSP70 expressed in HEK293 cells assessed as inhibition of refolding of heat denatured luciferase at 10 uM incubated for 1 hr followed by heat treatment measured after 2 hrs by Western blotting analysis; assay type: cell-based; details: not given
Method in brief: (§3)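 HEK293 cells cotransfected with C-terminal HA-luciferase plus N-terminal Flag-human Hsp70 or control vector. Two days later: cycloheximide 50 μg/mL, compound at 10 μM added just before 1 h at 45 °C, then recovery at 37 °C up to 2 h. Triton X-100 lysates cleared at 20000g; luciferase activity normalized to protein, expressed as % of pre-heat-shock activity; soluble proteins immunoblotted.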

SMILES | inhibition
CN1CCN(c2ncc(Sc3cccc(NC(=O)CN)c3)c(OCc3ccccc3)n2)CC1 | Active

tested on: MIA PaCa-2; experiment: Inhibition of HSP70 in human MIAPaCa2 cells assessed as Raf-1 degradation at 1 to 20 uM by Western blotting analysis; assay type: cell-based; details: not given; method in brief: as §1

SMILES | inhibition
CN1CCN(c2ncc(Sc3cccc(NC(=O)CN)c3)c(OCc3ccccc3)n2)CC1 | Active

tested on: MOLM-13; experiment: Induction of apoptosis in human MOLM13 cells assessed as caspase 3/7 activation after 16 hrs by fluorescence assay; assay type: functional, cell-based; details: Homo sapiens, MOLM-13, 16 h; read-out: IC50
Method in brief: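 MOLM-13 cells at 30000/well in RPMI, held up to 24 h (37 °C, 5% CO2), then exposed 16 h to compound or DMSO. Buffer with 10 mM HEPES pH 7.5, 2 mM EDTA, 0.1% CHAPS and 25 μM Z-DEVD-R110 substrate added; fluorescence read once signal stabilized. Percent apoptotic increase calculated relative to control cells.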

SMILES | IC50 [µM]
COc1nc(N2CCN(C)CC2)nc(OC)c1Sc1cccc(NC(=O)C2CCC2)c1 | 60
COc1nc(N2CCN(C)CC2)nc(OC)c1Sc1nc(N)cc(NC(C)=O)n1 | 165
CCCCCCCC(=O)Nc1cc(N)nc(Sc2c(OC)nc(N3CCN(C)CC3)nc2OC)n1 | > 50
COc1nc(N2CCN(C)CC2)nc(OC)c1Sc1cccc(NC(=O)CN)c1 | 18
COc1nc(N2CCN(C)CC2)nc(OC)c1Sc1nc(N)cc(NC(=O)CCN(C)C)n1 | 25

Further lines, results first:

IC50 [µM] | SMILES
8 | COc1nc(N2CCN(C)CC2)nc(OC)c1Sc1cccc(NC(=O)c2ccccc2)c1
20 | COc1nc(N2CCN(C)CC2)ccc1Sc1cccc(NC(=O)c2ccccc2)c1
1.9 | CN1CCN(c2ncc(Sc3cccc(NC(=O)CN)c3)c(OCc3ccccc3)n2)CC1

tested on: HEK293; experiment: Inhibition of HSP70 in HEK293 cells assessed as inhibition of refolding of heat denatured luciferase at 10 uM incubated for 1 hr followed by heat treatment measured after 2 hrs by Western blotting analysis; assay type: cell-based; details: Homo sapiens; method in brief: as §3

SMILES | inhibition
CN1CCN(c2ncc(Sc3cccc(NC(=O)CN)c3)c(OCc3ccccc3)n2)CC1 | Active

tested on: Heat shock 70 kDa protein (Homo sapiens); experiment: Inhibition of HSP70 in human SKBR3 cells assessed as inhibition of HSP70-HOP-HSP90 complex formation after 24 hrs by Western blotting analysis; details: SK-BR-3

inhibition | SMILES
Dose-dependent effect | CN1CCN(c2ncc(Sc3cccc(NC(=O)CN)c3)c(OCc3ccccc3)n2)CC1

tested on: SK-BR-3; experiment: Inhibition of HSP70 in human SKBR3 cells assessed as Raf-1 degradation by Western blotting analysis; assay type: cell-based; details: not given; method in brief: as §1

SMILES | INH [µM]
COc1nc(N2CCN(C)CC2)nc(OC)c1Sc1cccc(NC(=O)C2CCC2)c1 | 45
COc1nc(N2CCN(C)CC2)nc(OC)c1Sc1nc(N)cc(NC(C)=O)n1 | 150
CCCCCCCC(=O)Nc1cc(N)nc(Sc2c(OC)nc(N3CCN(C)CC3)nc2OC)n1 | > 25
COc1nc(N2CCN(C)CC2)nc(OC)c1Sc1cccc(NC(=O)CN)c1 | 20
COc1nc(N2CCN(C)CC2)nc(OC)c1Sc1cccc(NC(=O)c2ccccc2)c1 | 10
COc1nc(N2CCN(C)CC2)ccc1Sc1cccc(NC(=O)c2ccccc2)c1 | 20
COc1nc(N2CCN(C)CC2)nc(OC)c1Sc1nc(N)cc(NC(=O)CCN(C)C)n1 | 50
CN1CCN(c2ncc(Sc3cccc(NC(=O)CN)c3)c(OCc3ccccc3)n2)CC1 | 1.2

tested on: MDA-MB-468; experiment: Inhibition of HSP70 in human MDA-MB-468 cells assessed as Raf-1 degradation at 0.5 to 25 uM by Western blotting analysis; assay type: cell-based; details: not given; method in brief: as §1

SMILES | inhibition
CN1CCN(c2ncc(Sc3cccc(NC(=O)CN)c3)c(OCc3ccccc3)n2)CC1 | Active

tested on: Kasumi 1; experiment: Cytotoxicity against human Kasumi-1 cells after 72 hrs by alamar blue assay; assay type: functional, cell-based; details: Homo sapiens, Kasumi 1, 72 h; read-out: IC50; method in brief: as §2

SMILES | IC50 [µM]
COc1nc(N2CCN(C)CC2)nc(OC)c1Sc1cccc(NC(=O)C2CCC2)c1 | 47.2
COc1nc(N2CCN(C)CC2)nc(OC)c1Sc1cccc(NC(=O)CN)c1 | 22.5
COc1nc(N2CCN(C)CC2)nc(OC)c1Sc1cccc(NC(=O)c2ccccc2)c1 | 8.1
COc1nc(N2CCN(C)CC2)ccc1Sc1cccc(NC(=O)c2ccccc2)c1 | 4.7
COc1nc(N2CCN(C)CC2)nc(OC)c1Sc1nc(N)cc(NC(=O)CCN(C)C)n1 | 14.7
CN1CCN(c2ncc(Sc3cccc(NC(=O)CN)c3)c(OCc3ccccc3)n2)CC1 | 2.3

tested on: MDA-MB-468; experiment: Inhibition of HSP70 in human MDA-MB-468 cells assessed as STAT-3 degradation at 0.5 to 25 uM by Western blotting analysis; assay type: cell-based; details: not given; method in brief: as §1

SMILES | inhibition
CN1CCN(c2ncc(Sc3cccc(NC(=O)CN)c3)c(OCc3ccccc3)n2)CC1 | Active
